Biological target: Platelet-activating factor acetylhydrolase (Mus musculus) (UniProt Q60963)
Assay: in vivo mouse pPAFAH activity blockade – gel-based competitive ABPP, fluorescence, in vivo study, late-stage follow-up (AID 588789)
Conditions: mouse oral dosing, brain membrane gel ABPP, HT-01; 50 mg/kg oral dose, 4 h; hits give high values
Outline: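 System: mouse brain membrane proteome after oral dosing; Buffer or medium: DPBS; Compound: oral 50 mg/kg in PEG; Schedule: 4 h dosing-to-sacrifice, then 30 min probe labelling, 37 °C; Measured by: in-gel fluorescence after SDS-PAGE; Read-out: % inhibition from band density versus vehicle; Benchmarks: vehicle mice high, gel background low; Replication: four mice.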

Chain of Platelet-activating factor acetylhydrolase (Mus musculus) (Q60963 whole entry, looked up): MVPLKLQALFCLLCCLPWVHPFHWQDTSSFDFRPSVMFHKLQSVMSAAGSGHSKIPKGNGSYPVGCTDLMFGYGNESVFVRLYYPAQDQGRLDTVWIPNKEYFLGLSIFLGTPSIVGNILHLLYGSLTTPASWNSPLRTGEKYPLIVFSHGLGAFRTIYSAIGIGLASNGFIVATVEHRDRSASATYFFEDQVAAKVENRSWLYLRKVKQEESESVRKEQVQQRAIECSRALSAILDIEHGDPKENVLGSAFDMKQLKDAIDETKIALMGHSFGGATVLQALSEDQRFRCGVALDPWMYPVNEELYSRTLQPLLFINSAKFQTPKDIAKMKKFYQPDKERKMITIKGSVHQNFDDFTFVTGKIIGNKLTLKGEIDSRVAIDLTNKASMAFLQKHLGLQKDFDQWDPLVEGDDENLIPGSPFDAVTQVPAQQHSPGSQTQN

SMILES	inhibition [%]
Cc1cc(N2CCN(C(=O)Oc3ccc(-c4ccccc4)cn3)CC2)c2ccccc2n1	86
Cc1cc(N2CCN(C(=O)Oc3ccc(-c4ccccc4)cc3)CC2)c2ccccc2n1	63
